Hits are enriched below; roughly 3.3% of the tested compounds scored in any of these assays.
FXN GAA850 act: increases GAA850 frataxin promoter reporter activity | 360,000 tested, 0.56% active | activation, % at 6 µM | HEK293 lucGAA850 FXN promoter luciferase reporter, 24 h; percent of 10 µM SAHA response | AID 540364;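 active = activation above the average of all compounds screened plus 3 SD, cutoff fixed separately per campaign, cut at about 7.5% in these data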;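 note: 0% = DMSO wells and 100% = 10 µM SAHA wells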
AHR activator: human AHR activation; P35869; AHR-responsive luciferase reporter cells, luminescence; activation, % at 5 µM; 320,000 tested, 2.5% active; AID 2796; in the data active = activation above about 47%;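 note: 0% = vehicle wells and 100% = reference agonist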
STAT3 activator: activators of IL-6 induced STAT3 signaling. activation (% of control), % at 5.6 µM. U3A cells, IL-6 STAT3-luciferase reporter, luminescence; 100% = signal with IL-6 EC80 alone. 190,000 tested, 0.91% active;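 active = activation above the screen-wide mean of compound activation plus 3 SD, cut at about 130% in these data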;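 note: 0% = background luminescence of wells with medium and substrate only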
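Detection: reporter luminescence signal / Assay system: STAT1-lacking human U3A cells, STAT3 luciferase reporter / Incubation: compound pre-incubation 1 h before IL-6, then 6 h stimulation at 37 °C / Control set: IL-6-only high control / Read-out: % activation relative to IL-6 control / Probe or stimulus: Interleukin-6, 33 ng/mL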
ABCB6 inh 2: blocks the human ABCB6 transporter; 360,000 tested, 0.19% active; Q9NP58; K562-ABCB6 porphyrin accumulation, flow cytometry, 1 h; active compounds read low; fluorescence ratio to DMSO, % at 10 µM;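 active = fluorescence ratio to DMSO below 75%, the collection mean minus 3 SD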;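 note: signal is porphyrin accumulated inside mitochondria; 100% equals median channel fluorescence of DMSO control wells; lower ratio means ABCB6 inhibition with less porphyrin fluorescence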
An asterisk follows results filed as active.

How did O=C(/C=C/c1ccco1)Nc1ccccc1N1CCCC1 do in these assays?
FXN GAA850 act: -2.1; AHR activator: 72.5*; STAT3 activator: 111.7; ABCB6 inh 2: 103.0

How did O=C(NCc1ccco1)c1ccc(-c2ccc3nccn3c2)cc1 do in these assays?
FXN GAA850 act: -0.8; ABCB6 inh 2: 98.0

Results for C[C@H](CO)N1C[C@H](C)[C@@H](CN(C)S(=O)(=O)c2ccccc2)OCc2cn(nn2)CCCC1=O ?
FXN GAA850 act: -0.5; ABCB6 inh 2: 99.0

How did C=CCn1c(=N)n(CC(O)COc2ccccc2OC)c2ccccc21 (stereo not given) do in these assays?
FXN GAA850 act: -1.4; AHR activator: 62.4*; STAT3 activator: 98.0; ABCB6 inh 2: 103.0

How did CCc1cccc2c(C=C(C#N)C#N)cn(CC(=O)N3CCCC3)c12 do in these assays?
FXN GAA850 act: 0.8; AHR activator: 0.0; STAT3 activator: 91.7; ABCB6 inh 2: 92.0

Results for COc1cccc(-n2c([S-])c(C(=O)Nc3ccc(S(=O)(=O)N4CCOCC4)cc3)[n+]3cc(C(N)=O)ccc23)c1 ?
FXN GAA850 act: 1.2; AHR activator: 64.5*; ABCB6 inh 2: 92.0

How did Fc1ccccc1-c1nc(-c2ccc(Cl)cc2)no1 do in these assays?
FXN GAA850 act: 5.8; AHR activator: 85.4*; STAT3 activator: 124.1; ABCB6 inh 2: 97.0

Results for COc1ccc(C(=O)NC(C)c2ccc(-n3ccnc3)cc2)c(OC)c1 (stereo not given) ?
FXN GAA850 act: -1.5; AHR activator: 54.1*; ABCB6 inh 2: 93.0

How did CCOC(=O)[C@@H]1[C@H]2COc3cc(OC)ccc3[C@H]2N2C(=O)N(c3ccc(C(F)(F)F)cc3)C(=O)[C@]12C do in these assays?
FXN GAA850 act: -5.5; AHR activator: 0.0; ABCB6 inh 2: 95.0

What do the screens show for `NC(c1csc(NC(=O)Nc2cccc(Cl)c2)n1)C1CCCCC1` (stereo not given)?
FXN GAA850 act: 0.8; ABCB6 inh 2: 99.0

How did CSc1ncc(C(=O)Nc2ccc(C(C)=O)cc2)c(C)n1 do in these assays?
FXN GAA850 act: 4.5; ABCB6 inh 2: 97.0

Results for O=C(Nc1cccc(-c2csc(Nc3ccccc3)n2)c1)c1ccccc1 ?
FXN GAA850 act: -1.0; AHR activator: 71.1*; ABCB6 inh 2: 97.0

How did Cc1ccc(N=Nc2c(C)[nH]n(-c3ccccc3)c2=O)cc1Br do in these assays?
FXN GAA850 act: 1.0; AHR activator: 22.2; ABCB6 inh 2: 97.0

Results for Cc1cccc(-n2nnc3cnn(C)c3c2=O)c1 ?
FXN GAA850 act: 0.6; AHR activator: 59.7*; STAT3 activator: 95.0; ABCB6 inh 2: 94.0

How did CC(C)c1ccc2c(c1)[C@H]1OCC[C@H]1[C@@H](c1cccs1)N2 do in these assays?
FXN GAA850 act: -4.0; AHR activator: 70.3*; STAT3 activator: 105.2; ABCB6 inh 2: 99.0

Results for CN(Cc1ccccc1NCC(=O)Nc1ccccc1C#N)C1CCCCC1 ?
FXN GAA850 act: -0.7; AHR activator: 21.2; STAT3 activator: 131.0; ABCB6 inh 2: 85.0

Results for S=c1nc(-c2ccccc2)[nH]c2ccccc12 ?
FXN GAA850 act: 1.6; AHR activator: 57.4*; STAT3 activator: 111.4; ABCB6 inh 2: 99.0

How did CCN1C(=S)N[C@@H](CCc2ccccc2)C(C(=O)OC)=C1C do in these assays?
FXN GAA850 act: 1.5; AHR activator: 53.0*; ABCB6 inh 2: 92.0

Results for COc1ccc2cc(C(=O)C3CCCN(C(=O)c4cncs4)C3)ccc2c1 (stereo not given) ?
FXN GAA850 act: 2.9; AHR activator: 59.2*; ABCB6 inh 2: 99.0

Results for O=C(Nc1cccc2ncccc12)c1ccc(-c2ccc(Br)cc2)o1 ?
FXN GAA850 act: -3.8; AHR activator: 52.7*; STAT3 activator: 132.5; ABCB6 inh 2: 111.0

What do the screens show for `COc1ccc(OCc2cc(C(=O)N3CCCC(CO)C3)no2)c2ccccc12` (stereo not given)?
FXN GAA850 act: 5.1; AHR activator: 50.3*; ABCB6 inh 2: 104.0

Results for N#Cc1ccccc1NC(=O)CN1C(=O)NC(Cc2c[nH]c3ccccc23)C1=O (stereo not given) ?
FXN GAA850 act: 1.2; AHR activator: 78.1*; ABCB6 inh 2: 118.0

Results for CC(CNC(=O)CCCn1c(=O)c2cccn2c2cccnc21)c1ccccc1 (stereo not given) ?
FXN GAA850 act: -1.7; ABCB6 inh 2: 98.0
